Screens (PubChem BioAssay)
Hits are enriched below; roughly 1.4% of the tested compounds scored in any of these assays.
HDAC3 inh: inhibitors of human histone deacetylase 3; inhibition, % at 8.3 µM; recombinant HDAC3, fluorogenic peptide/trypsin coupled, fluorescence; hit rate 0.15% among 320,000; in the data active = inhibition above about 26%, passing the limit was not always enough; inconclusive = no clear call, values can overlap the other calls
CR mimetic SO: lowers age-related superoxide in aged yeast cells; hit rate 0.18% among 330,000; superoxide response (% of plate mean), % at 10 µM; S. cerevisiae aged cells, superoxide DHE fluorescence; active compounds read low;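 active = superoxide response under a set limit, about three screen SD below normal, cut at about 65% in these data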;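 also: yeast aged for seven days with compound at 30 °C before DHE staining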
IDE cell activ: activators of human insulin-degrading enzyme in cells; P14735; HEK cells, FAbeta-B cleavage, fluorescence polarization; 0% vehicle, 100% cell-free pure enzyme wells; activation, % at 5.96 µM; hit rate 0.073% among 340,000;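 active = activation above the mean of all tested compounds plus 3 SD, set per screening campaign, cut at about 17% in these data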
Target sequence (P14735 whole entry, looked up): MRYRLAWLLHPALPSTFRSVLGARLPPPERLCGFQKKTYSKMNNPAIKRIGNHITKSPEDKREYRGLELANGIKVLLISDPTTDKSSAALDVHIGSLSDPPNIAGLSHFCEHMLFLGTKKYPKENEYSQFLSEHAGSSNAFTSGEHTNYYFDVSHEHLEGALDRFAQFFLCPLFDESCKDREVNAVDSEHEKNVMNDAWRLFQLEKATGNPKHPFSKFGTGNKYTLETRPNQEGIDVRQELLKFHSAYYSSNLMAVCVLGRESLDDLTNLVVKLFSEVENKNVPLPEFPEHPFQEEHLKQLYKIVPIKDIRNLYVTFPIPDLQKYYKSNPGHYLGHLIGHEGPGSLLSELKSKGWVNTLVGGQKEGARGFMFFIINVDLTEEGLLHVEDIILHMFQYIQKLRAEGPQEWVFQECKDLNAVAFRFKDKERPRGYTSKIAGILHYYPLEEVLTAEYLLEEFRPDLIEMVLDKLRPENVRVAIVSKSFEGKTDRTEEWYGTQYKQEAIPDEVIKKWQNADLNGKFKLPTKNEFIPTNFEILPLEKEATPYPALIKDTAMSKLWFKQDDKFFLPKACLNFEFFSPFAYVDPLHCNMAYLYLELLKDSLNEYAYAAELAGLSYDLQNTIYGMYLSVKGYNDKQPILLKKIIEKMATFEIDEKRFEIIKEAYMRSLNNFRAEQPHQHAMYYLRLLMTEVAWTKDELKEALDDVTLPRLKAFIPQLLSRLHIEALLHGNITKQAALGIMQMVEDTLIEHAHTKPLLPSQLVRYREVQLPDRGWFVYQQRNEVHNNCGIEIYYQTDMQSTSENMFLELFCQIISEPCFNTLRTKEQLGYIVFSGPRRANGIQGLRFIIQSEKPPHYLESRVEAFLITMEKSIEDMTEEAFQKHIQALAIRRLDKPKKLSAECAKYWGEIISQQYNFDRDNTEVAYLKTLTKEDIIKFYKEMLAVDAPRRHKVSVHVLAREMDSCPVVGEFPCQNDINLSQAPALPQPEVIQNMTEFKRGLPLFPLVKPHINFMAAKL
Efflux pump mplx: inhibitors of Candida antifungal efflux pumps expressed in yeast. S. cerevisiae Candida pump triplex, Nile Red efflux. inhibition, % at 10 µM. hit rate 0.44% among 330,000;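 active = plate passing quality check with inhibition over a set limit, or well fluorescence over plate mean plus 4 SD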;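 also: Nile Red retained in pooled yeast measured as flow cytometry median fluorescence; higher means more Nile Red kept so more efflux inhibition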
TbMetRS inhib: blocks T. brucei methionyl-tRNA synthetase activity. purified T. brucei MetRS, ATP depletion, Kinase-Glo luminescence. inhibition, % at 11.9 µM. hit rate 0.4% among 360,000. AID 624268;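 active = inhibition above a per-plate cutoff of the control wells' mean inhibition plus 3 SD, cut at about 5.5% in these data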
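technique = Kinase-Glo luminescence, ATP depletion format | system = purified MetRS (methionyl-tRNA synthetase) enzyme from Trypanosoma brucei | timing = 15 min preincubation, 2 h reaction, all 25 °C | evaluation = percent inhibition versus plate control medians | dosing = single dose, 11.9 µM final nominal, 0.9% final DMSO | also added = substrates ATP, L-methionine and bulk Escherichia coli tRNA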
IDE inh: inhibitors of human insulin-degrading enzyme in cells; AID 434962; hit rate 0.41% among 320,000; inhibition, % at 5.59 µM; HEK cells, FAbetaB cleavage, fluorescence polarization; P14735;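 active = percent inhibition above the average of all tested compounds plus 3 SD, set per screening campaign, cut at about 16% in these data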;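 also: IDE supplied by intact live HEK cells; FP after avidin binding of uncleaved biotin substrate so inhibition keeps polarization high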
Yeast cmpd fluor: flagged as fluorescent in efflux inhibitor counter-screen | shares compounds with Efflux pump mplx | hit rate 4% among 1,700 | fluorescence ratio to DMSO, % at 10 µM | S. cerevisiae AD/pABC3, compound fluorescence, flow cytometry;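 active = fluorescence ratio to DMSO above its plate's cutoff, the plate mean ratio plus 5 SD, cut at about 210% in these data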;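 also: unstained yeast with no Nile Red so the signal is compound autofluorescence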
Mdr1 pump inh: inhibitors of Candida albicans Mdr1 efflux pump; AID 588518; hit rate 1% among 1,700; shares compounds with Efflux pump mplx; inhibition, % at 10 µM; S. cerevisiae AD/CaMDR1, Nile Red efflux, flow cytometry; in the data active = inhibition above about 26%;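 also: higher means more Nile Red retained so more efflux inhibition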
CaCdr2 efflux inh: Candida Cdr2 efflux pump inhibition | shares compounds with Efflux pump mplx | S. cerevisiae AD/CaCDR2, Nile Red retention, flow cytometry | Nile Red retention ratio vs DMSO, % at 10 µM | hit rate 4% among 1,700; in the data active = Nile Red retention ratio vs DMSO above about 190%;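 also: higher ratio means more blocking of Cdr2 efflux of the dye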
CaCdr1 efflux inh: blocks the Candida albicans Cdr1 efflux pump in yeast; shares compounds with Efflux pump mplx; S. cerevisiae AD/CaCDR1, Nile Red efflux, flow cytometry; inhibition, % at 10 µM; hit rate 1% among 1,700;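 active = inhibition above the screen-wide mean plus twice its standard deviation, cut at about 32% in these data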
Each line names hits and unclear results; the compound was inactive in the other large screens (follow-up assays come after a bar, where shown).

Cc1ccc(-n2nc3c(=O)n(CCCC(=O)NCc4ccc(C)o4)nc(C)c3c2C)cc1	none | Yeast cmpd fluor inactive | Mdr1 pump inh inactive | CaCdr2 efflux inh inactive | CaCdr1 efflux inh inactive
COc1cc2ccnc(C=NO)c2cc1OC	none (no result: HDAC3 inh, CR mimetic SO, IDE cell activ, Efflux pump mplx, IDE inh)
COc1ccc(NC(=S)Nc2ccccc2)c(OC)c1	Efflux pump mplx 1.1 | Yeast cmpd fluor inactive | Mdr1 pump inh inactive | CaCdr2 efflux inh inactive | CaCdr1 efflux inh inactive
Cc1cc(=O)[nH]c2cc(O)ccc12	none
CCOc1ccccc1NC(=O)COC(=O)C1CC1	none
O=C(CSc1nnc(-c2ccccc2O)n1Cc1ccccc1)NNC(=O)c1ccccc1O	Efflux pump mplx 29 | Yeast cmpd fluor inactive | Mdr1 pump inh inactive | CaCdr2 efflux inh inactive | CaCdr1 efflux inh inactive
CC(C)NC(=O)N[C@H]1C=C[C@H](CC(=O)NCc2ccc(Oc3ccccc3)cc2)O[C@@H]1CO	none (no result: HDAC3 inh, CR mimetic SO, IDE cell activ, Efflux pump mplx, IDE inh)
COc1ccc(/C=N/OCC(=O)Nc2nc3ccccc3s2)cc1	none
COc1cccc(C(=O)O/N=C(\N)c2ccncc2)c1OC	Efflux pump mplx 13 | Yeast cmpd fluor inactive | Mdr1 pump inh inactive | CaCdr2 efflux inh inactive | CaCdr1 efflux inh inactive
Oc1c(C(c2ccccn2)N2CCC(Cc3ccccc3)CC2)cc(Cl)c2cccnc12 (stereo unspecified)	Efflux pump mplx 52.7 (no result: IDE cell activ, TbMetRS inhib) | Yeast cmpd fluor inactive | Mdr1 pump inh inactive | CaCdr2 efflux inh inactive | CaCdr1 efflux inh inactive
CC1CC(C)CN(S(=O)(=O)c2ccc(C(=O)OCC(=O)NCCN3C(=O)CSC3=O)cc2)C1 (stereo unspecified)	none
C[C@@H]1CN([C@H](C)CO)C(=O)CCCn2nncc2CO[C@H]1CN(C)C(=O)Nc1cccc2ccccc12	none (no result: HDAC3 inh, CR mimetic SO, IDE cell activ, Efflux pump mplx, IDE inh)
CCOc1cccc(CN2CCC(CCC(=O)NC3CC3)CC2)c1O	none
Nc1ccc(S(N)(=O)=O)cc1	none
COc1ccc2nc(N3CCCC(C(=O)NCCCN4C(C)CCCC4C)C3)sc2c1 (stereo unspecified)	none
O=C(COC(=O)CSc1ccc2ccccc2c1)NC1CCCC1	Efflux pump mplx 25 | Yeast cmpd fluor inactive | Mdr1 pump inh inactive | CaCdr2 efflux inh inactive | CaCdr1 efflux inh inactive
CCOc1ccccc1-c1nc(C(N)=O)c2[nH]c(=O)n(-c3ccccc3)c2n1	none | Yeast cmpd fluor inactive | Mdr1 pump inh inactive | CaCdr2 efflux inh inactive | CaCdr1 efflux inh inactive
O=C(CC1Sc2ccccc2NC1=O)Nc1ccccc1[N+](=O)[O-] (stereo unspecified)	Efflux pump mplx 18 | Yeast cmpd fluor inactive | Mdr1 pump inh inactive | CaCdr2 efflux inh inactive | CaCdr1 efflux inh inactive
Nc1nnc(SCC(=O)NNC(=O)c2ccc(Cl)cc2)s1	Efflux pump mplx 93 | Yeast cmpd fluor inactive | Mdr1 pump inh inactive | CaCdr2 efflux inh inactive | CaCdr1 efflux inh inactive
O=C(C(=Cc1ccc(O)cc1)c1ccccc1)c1ccccc1	none (no result: HDAC3 inh, CR mimetic SO, IDE cell activ, Efflux pump mplx, IDE inh)
CC1Cc2ccccc2N1S(=O)(=O)c1cccc(C(=O)N2CCN(c3ncccn3)CC2)c1 (stereo unspecified)	Efflux pump mplx 0.9 | Yeast cmpd fluor inactive | Mdr1 pump inh inactive | CaCdr2 efflux inh inactive | CaCdr1 efflux inh inactive
CC(=O)Nc1ccc(NC(=O)CS(=O)(=O)c2cn(CC(=O)N3CCCC3)c3ccccc23)cc1	none
Cc1ccc([C@H]2N[C@]3(CCCN(Cc4ccc(F)cc4)C3=O)[C@H]3C(=O)N(Cc4ccccc4)C(=O)[C@@H]23)cc1	none (no result: HDAC3 inh, CR mimetic SO, IDE cell activ, Efflux pump mplx, IDE inh)
COc1ccccc1-c1nc(C(N)=O)c2[nH]c(=O)n(-c3cccc(C)c3)c2n1	Efflux pump mplx 0.4 | Yeast cmpd fluor inactive | Mdr1 pump inh inactive | CaCdr2 efflux inh inactive | CaCdr1 efflux inh inactive
O=C(COC(=O)c1ccccc1Br)NCCN1C(=O)CSC1=O	Efflux pump mplx 1.1 | Yeast cmpd fluor inactive | Mdr1 pump inh inactive | CaCdr2 efflux inh inactive | CaCdr1 efflux inh inactive
CCc1nnc2n1N=C(c1ccc(Cl)cc1)CS2	none
O=C1CCC(C2CCc3cc(O)ccc3C2)C1 (stereo unspecified)	none (no result: HDAC3 inh, CR mimetic SO, Efflux pump mplx, IDE inh)
CCCCCC(=O)N1C[C@@H](O)[C@H](n2cc(COC(=O)c3ccccc3)nn2)C[C@@H]1c1ccc(OC)cc1	none (no result: HDAC3 inh, CR mimetic SO, IDE cell activ, Efflux pump mplx, IDE inh)
CN(CCc1ccccn1)C(=O)c1ccc(OC(F)(F)F)cc1	Efflux pump mplx 0.8 | Yeast cmpd fluor inactive | Mdr1 pump inh inactive | CaCdr2 efflux inh inactive | CaCdr1 efflux inh inactive
CC(C)(C)C(=O)OCc1ccc(C2=CC(=O)CC(C)(C)C2=O)cc1	none (no result: HDAC3 inh, CR mimetic SO, IDE cell activ, Efflux pump mplx, IDE inh)
CCn1c(N2CCN(S(=O)(=O)c3ccc(OC)cc3)CC2)nc2ccccc21	none
O=C(O)CC1c2ccccc2CCN1S(=O)(=O)c1cccs1 (stereo unspecified)	Efflux pump mplx 2.2 (no result: IDE cell activ) | Yeast cmpd fluor inactive | Mdr1 pump inh inactive | CaCdr2 efflux inh inactive | CaCdr1 efflux inh inactive
CCOC(=O)c1c(/N=C/N(C)C)sc(/C=N/Nc2ccccc2)c1-c1ccc(Cl)cc1	Efflux pump mplx 0.6 | Yeast cmpd fluor inactive | Mdr1 pump inh inactive | CaCdr2 efflux inh inactive | CaCdr1 efflux inh inactive
c1ccc2c(c1)CCN(c1ncnc3nc[nH]c13)C2	none
Cc1nc2ccccc2n1CCOc1ccccc1	none
COCCN1C(=O)C(CC(=O)Nc2ccc(C(C)=O)cc2)SC1=Nc1ccccc1 (stereo unspecified)	none
CC(C)C(C(=O)NCc1ccccc1)N(C)Cc1ccc(Cl)c(Cl)c1 (stereo unspecified)	none (no result: HDAC3 inh, CR mimetic SO, IDE cell activ, Efflux pump mplx, IDE inh)
O=C(CN1CCN(Cc2ccccc2Cl)CC1)N=Nc1c(O)[nH]c2ccccc12	Efflux pump mplx 13 | Yeast cmpd fluor inactive | Mdr1 pump inh inactive | CaCdr2 efflux inh inactive | CaCdr1 efflux inh inactive
CCOC(=O)N1CCC2(CC1)NCCc1c2[nH]c2ccccc12	Efflux pump mplx 0.9 | Yeast cmpd fluor inactive | Mdr1 pump inh inactive | CaCdr2 efflux inh inactive | CaCdr1 efflux inh inactive
C=CC[C@@H](CC(=O)N(CCO)Cc1ccccc1)C(=O)NC[C@@H](OC(=O)[C@@H](CC=C)Cc1ccc(F)cc1)c1ccccc1	none
Cc1nn(CC(=O)NCc2cccs2)c(=O)c2nn(-c3ccccc3)c(C)c12	Efflux pump mplx 6.2 | Yeast cmpd fluor inactive | Mdr1 pump inh inactive | CaCdr2 efflux inh inactive | CaCdr1 efflux inh inactive
Cc1ccccc1SCC(=O)Nc1cc(S(=O)(=O)N2CCOCC2)ccc1N1CCOCC1	Efflux pump mplx 0.8 (no result: HDAC3 inh) | Yeast cmpd fluor inactive | Mdr1 pump inh inactive | CaCdr2 efflux inh inactive | CaCdr1 efflux inh inactive
CCCCNc1c(-c2ccc(OC)c(SC3CCCCC3)c2)nc2cnccn12	none
Cc1ccc(C(=O)N2CCN(c3ccc(C(F)(F)F)cn3)CC2)cc1	none
